Results reported in ChEMBL document CHEMBL3877249, “Novel 2-aryl-4-(4'-hydroxyphenyl)-5H-indeno[1,2-b]pyridines as potent DNA non-intercalative topoisomerase catalytic inhibitors” (Eur J Med Chem, 2017).
Calls of active or inactive are those of the source. The rule behind the calls is not given here.

What was measured:
[1] = target: DNA topoisomerase 2-alpha (Homo sapiens) (UniProt P11388); experiment: Inhibition of human DNA topoisomerase-2alpha ATPase activity at 200 uM using supercoiled pBR322 DNA as substrate after 1 hr by malachite green dye based assay relative to control
Chain of DNA topoisomerase 2-alpha (Homo sapiens) (P11388 whole entry): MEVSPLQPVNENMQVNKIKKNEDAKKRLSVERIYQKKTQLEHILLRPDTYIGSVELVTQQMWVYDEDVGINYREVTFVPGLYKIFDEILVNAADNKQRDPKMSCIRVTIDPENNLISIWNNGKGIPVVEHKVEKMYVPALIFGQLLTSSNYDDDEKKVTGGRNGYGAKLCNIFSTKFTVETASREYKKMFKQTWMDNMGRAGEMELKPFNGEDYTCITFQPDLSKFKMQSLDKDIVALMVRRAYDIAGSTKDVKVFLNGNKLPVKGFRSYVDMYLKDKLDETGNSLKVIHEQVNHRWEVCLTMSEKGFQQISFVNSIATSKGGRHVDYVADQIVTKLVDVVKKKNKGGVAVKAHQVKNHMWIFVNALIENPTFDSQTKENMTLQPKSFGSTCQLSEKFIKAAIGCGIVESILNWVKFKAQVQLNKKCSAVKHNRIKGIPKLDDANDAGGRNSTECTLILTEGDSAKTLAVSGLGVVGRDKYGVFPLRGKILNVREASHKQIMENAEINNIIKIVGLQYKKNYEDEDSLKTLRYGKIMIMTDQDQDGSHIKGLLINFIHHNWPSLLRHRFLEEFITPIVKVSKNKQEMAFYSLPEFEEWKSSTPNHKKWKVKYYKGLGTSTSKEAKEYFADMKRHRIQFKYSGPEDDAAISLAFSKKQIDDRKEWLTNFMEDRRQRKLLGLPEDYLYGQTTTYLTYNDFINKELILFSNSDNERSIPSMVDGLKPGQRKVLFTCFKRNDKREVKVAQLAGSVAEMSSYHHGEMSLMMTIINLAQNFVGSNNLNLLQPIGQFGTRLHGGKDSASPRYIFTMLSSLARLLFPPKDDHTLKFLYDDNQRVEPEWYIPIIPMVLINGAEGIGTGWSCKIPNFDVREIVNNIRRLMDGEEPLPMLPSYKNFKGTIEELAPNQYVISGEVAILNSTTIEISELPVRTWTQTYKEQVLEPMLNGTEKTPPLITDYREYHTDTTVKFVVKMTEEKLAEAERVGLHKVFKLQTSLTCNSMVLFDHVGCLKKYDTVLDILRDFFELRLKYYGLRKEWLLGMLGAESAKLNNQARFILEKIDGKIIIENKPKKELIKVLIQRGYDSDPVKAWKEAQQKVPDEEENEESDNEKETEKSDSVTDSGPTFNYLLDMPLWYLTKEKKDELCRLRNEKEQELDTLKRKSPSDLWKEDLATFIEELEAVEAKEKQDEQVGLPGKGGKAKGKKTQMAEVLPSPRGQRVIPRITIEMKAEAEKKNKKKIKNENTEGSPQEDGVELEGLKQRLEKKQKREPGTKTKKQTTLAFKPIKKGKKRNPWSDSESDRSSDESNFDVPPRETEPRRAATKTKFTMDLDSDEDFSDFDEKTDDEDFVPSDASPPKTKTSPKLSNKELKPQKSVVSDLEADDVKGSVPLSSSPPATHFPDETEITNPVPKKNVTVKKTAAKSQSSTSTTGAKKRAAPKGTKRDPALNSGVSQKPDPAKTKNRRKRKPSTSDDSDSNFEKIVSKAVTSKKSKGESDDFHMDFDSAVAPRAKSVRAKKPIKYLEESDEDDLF
Procedure, shortened: (§1)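 Topo IIα ATPase: 4 units of enzyme with 100 ng supercoiled pBR322 and 250 µM ATP in 10 mM Tris-HCl pH 7.9, 50 mM NaCl, 50 mM KCl, 5 mM MgCl2, 0.1 mM EDTA, 15 µg/mL BSA at 37 °C for 1 h. Malachite green reagent was then added for 30 min at room temperature, and released phosphate was read at 620 nm.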

[2] = target: DNA topoisomerase 2-alpha (Homo sapiens) (UniProt P11388); experiment: Inhibition of human DNA topoisomerase-2alpha ATPase activity at 300 uM using supercoiled pBR322 DNA as substrate after 1 hr by malachite green dye based assay relative to control; procedure, shortened: as §1
[3] = target: DNA topoisomerase 2-alpha (Homo sapiens) (UniProt P11388); experiment: Inhibition of human DNA topoisomerase-2alpha ATPase activity at 400 uM using supercoiled pBR322 DNA as substrate after 1 hr by malachite green dye based assay relative to control; procedure, shortened: as §1
[4] = target: DNA topoisomerase 2-alpha (Homo sapiens) (UniProt P11388); experiment: Inhibition of human DNA topoisomerase-2alpha at 20 uM using supercoiled pBR322 DNA as substrate after 30 mins by ethidium bromide staining based agarose gel electrophoresis relative to control
Procedure, shortened: (§2)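 Human topo IIα, 1 unit set by full relaxation of pBR322, with 100 ng pBR322 for 30 min in 10 mM Tris-HCl pH 7.9, 50 mM NaCl, 5 mM MgCl2, 1 mM EDTA and BSA. Stop was with EDTA. Screening was at 100 µM, with retest at 20 µM if inhibition exceeded 30%. Gel was 1% agarose at 25 V for 4 h in TAE, stained with ethidium bromide. Mean ± S.D. from three experiments in triplicate.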

[5] = target: T1, DNA topoisomerase 1 (Homo sapiens) (UniProt P11387); experiment: Inhibition of human DNA topoisomerase-1 at 100 uM using supercoiled pBR322 DNA as substrate after 30 mins by ethidium bromide staining based agarose gel electrophoresis relative to control
T1 sequence (whole entry): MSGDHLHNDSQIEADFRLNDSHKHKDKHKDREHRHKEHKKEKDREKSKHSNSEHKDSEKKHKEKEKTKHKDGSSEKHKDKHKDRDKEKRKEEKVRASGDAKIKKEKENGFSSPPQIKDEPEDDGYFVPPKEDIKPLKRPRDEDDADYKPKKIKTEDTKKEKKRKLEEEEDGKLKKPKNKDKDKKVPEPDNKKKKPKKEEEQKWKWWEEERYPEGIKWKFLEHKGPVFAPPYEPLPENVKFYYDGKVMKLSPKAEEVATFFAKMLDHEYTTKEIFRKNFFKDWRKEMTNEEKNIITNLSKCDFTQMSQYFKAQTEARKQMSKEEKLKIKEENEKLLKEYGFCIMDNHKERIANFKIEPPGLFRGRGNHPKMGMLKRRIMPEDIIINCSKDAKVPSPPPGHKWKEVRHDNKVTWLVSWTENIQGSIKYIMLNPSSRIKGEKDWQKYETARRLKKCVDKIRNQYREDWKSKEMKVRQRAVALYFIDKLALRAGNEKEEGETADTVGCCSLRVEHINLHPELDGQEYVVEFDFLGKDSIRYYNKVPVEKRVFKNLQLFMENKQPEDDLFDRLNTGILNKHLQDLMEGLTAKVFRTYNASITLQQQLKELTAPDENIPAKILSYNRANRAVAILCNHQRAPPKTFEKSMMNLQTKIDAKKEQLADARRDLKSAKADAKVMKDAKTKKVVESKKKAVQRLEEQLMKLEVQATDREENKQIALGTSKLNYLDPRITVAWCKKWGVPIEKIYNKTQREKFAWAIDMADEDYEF
Procedure, shortened: (§3)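 Recombinant human topo I, 1 unit (the amount that fully relaxes supercoiled pBR322), with 100 ng pBR322 DNA at 37 °C for 30 min in 10 mM Tris-HCl pH 7.9, 150 mM NaCl, 0.1% BSA. Compounds were screened at 100 µM, and those above 30% inhibition were retested at 20 µM. Products ran on 1% agarose at 15 V for 7 h in TAE with ethidium bromide staining. Mean ± S.D. from three experiments in triplicate.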

[6] = target: T1, DNA topoisomerase 1 (Homo sapiens); experiment: Inhibition of human DNA topoisomerase-1 at 20 uM using supercoiled pBR322 DNA as substrate after 30 mins by ethidium bromide staining based agarose gel electrophoresis relative to control; procedure, shortened: as §3
[7] = Antiproliferative activity against human HCT15 cells after 72 hrs by CCK8 assay; type: functional, cell-based; conditions: HCT-15, 72 h
Procedure, shortened: (§4)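 Cells seeded at 2–4 × 10^4 per well, grown overnight in medium with 10% FBS at 37 °C and 5% CO2. After 4 h FBS starvation they were exposed to graded compound concentrations for 72 h. CCK-8 was added for a further 4 h and absorbance read at 450 nm. IC50 came from a four-parameter logistic fit.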

[8] = Antiproliferative activity against HEK293 cells after 72 hrs by CCK8 assay; type: cell-based; conditions: Homo sapiens, HEK293, 72 h; procedure, shortened: as §4
[9] = Antiproliferative activity against human DU145 cells after 72 hrs by CCK8 assay; type: functional, cell-based; conditions: DU-145, 72 h; procedure, shortened: as §4
[10] = Antiproliferative activity against HFL1 cells after 72 hrs by CCK8 assay; type: cell-based; conditions: Homo sapiens, HFL1, 72 h; procedure, shortened: as §4
[11] = Antiproliferative activity against human HeLa cells after 72 hrs by CCK8 assay; type: functional, cell-based; procedure, shortened: as §4
[12] = organism: Homo sapiens; experiment: Inhibition of DNA topoisomerase catalytic activity in human T47D nuclear extract at 50 uM using supercoiled pBR322 DNA as substrate after 24 hrs by ethidium bromide staining based agarose gel electrophoresis relative to control
Procedure, shortened: (§5)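 T47D cells at 5 × 10^5 per 60 mm dish were grown to 80% confluence, washed with FBS-free medium and treated 24 h. Nuclear extracts were prepared in HEPES/MgCl2/KCl/DTT/NP40 buffer, then extracted with NaCl buffer. The amount of extract that fully relaxes 100 ng pBR322 at 37 °C in 20 min was set as the unit. Products were run on agarose in TAE and stained with ethidium bromide (0.5 µg/mL).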

[13] = target: DNA topoisomerase 2-alpha (Homo sapiens) (UniProt P11388); experiment: Inhibition of human DNA topoisomerase-2alpha at 100 uM using supercoiled pBR322 DNA as substrate after 30 mins by ethidium bromide staining based agarose gel electrophoresis relative to control; procedure, shortened: as §2
[14] = organism: Homo sapiens; experiment: Inhibition of DNA topoisomerase catalytic activity in human T47D nuclear extract at 20 uM using supercoiled pBR322 DNA as substrate after 24 hrs by ethidium bromide staining based agarose gel electrophoresis relative to control; procedure, shortened: as §5
[15] = target: DNA topoisomerase 2-alpha (Homo sapiens) (UniProt P11388); experiment: Inhibition of human DNA topoisomerase-2alpha at 500 uM using supercoiled pBR322 DNA as substrate after 20 mins by ethidium bromide staining based agarose gel electrophoresis relative to control
[16] = Antiproliferative activity against human T47D cells after 72 hrs by CCK8 assay; type: functional, cell-based; procedure, shortened: as §4

| SMILES | inhibition [1] [%] | inhibition [2] [%] | inhibition [3] [%] | inhibition [4] [%] | inhibition [5] [%] | inhibition [6] [%] | IC50 [7] [µM] | IC50 [8] [µM] | IC50 [9] [µM] | IC50 [10] [µM] | IC50 [11] [µM] | inhibition [12] [%] | inhibition [13] [%] | inhibition [14] [%] | inhibition [15] | IC50 [16] [µM] |
| --- | --- | --- | --- | --- | --- | --- | --- | --- | --- | --- | --- | --- | --- | --- | --- | --- |
| CO[C@@H]1[C@@H](OC(N)=O)[C@@H](O)[C@H](Oc2ccc3c(O)c(NC(=O)c4ccc(O)c(CC=C(C)C)c4)c(=O)oc3c2C)OC1(C)C | 22.7 | 33.3 | 55.9 | – | – | – | – | – | – | – | – | – | – | – | – | – |
| Oc1ccc(-c2cc(-c3ccco3)nc3c2Cc2ccccc2-3)cc1 | – | – | 0 | 92.2 | 69.7 | 53.5 | 3.12 | 3.47 | 3.74 | 7.99 | 3.96 | 97 | 95.1 | 34.3 | Active | 0.95 |
